This is a sample that favours compounds with a hit; in the whole collection about 1.7% have one here.
CaV13 FRET inh – Disruptors of the CACNA1D IQ motif to Ca2+-dependent inactivation inhibitor domain association, primary screening, Förster resonance energy transfer in intact living …. HEK cells, CFP/YFP FRET ICDI-IQ, plate reader, 10 min; percent FRET-ratio fall versus neutral wells. inhibition, % at 12.3 µM. hit rate 0.098% among 340,000. AID 743397;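 active means mean replicate inhibition of at least 30% and at least 1% of replicates passing that level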;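 further: 0% = median of the neutral control wells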
V-ATPase pH – yeast V-ATPase proton transport regulation by pHLuorin; response, % at 10 µM; S. cerevisiae, pHLuorin cytosolic pH fluorescence; hit rate 0.37% among 350,000; in the data active means response mostly above about 7.3%, no sharp cut-off; inactive means mostly below about 5.4%; further: actives read high
SR-BI uptake up – SR-BI HDL lipid transfer activation; CHO ldlA[mSR-BI] cells, DiI-HDL uptake fluorescence, 3 h; 100 = double the neutral-control signal; activation, % at 12.5 µM; hit rate 0.096% among 320,000; AID 504775;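 active means mean replicate activation of at least 60% and every replicate at or above 60%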;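 further: 0% = median plate neutral-control signal and 100% = twice that signal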
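system = CHO ldlA[mSR-BI] cells, LDL receptor-null, SR-BI overexpressing | medium = Ham's F12 with 0.5% BSA, HEPES 25 mM, pH 7.4 | probe or stimulus = DiI-HDL 10 µg/mL | compound dosing = single-point compound dose | incubation = compound exposure 3 h, 37 °C | technique = DiI fluorescence, bottom read | read-out = cell-associated DiI fluorescence as measure of HDL uptake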
SR-BI HDL uptake – blocks mouse SR-BI lipid uptake from DiI-HDL; Q61009; ldlA[mSR-BI] CHO cells, DiI-HDL uptake fluorescence, 3 h; inhibition, % at 12.5 µM; hit rate 0.96% among 320,000;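 active means mean replicate inhibition of at least 70% and a set share of replicates each scoring 70 or more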;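 further: 0% = median of neutral control wells and 100% = median of positive control wells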
NTR1 agonist – agonists of human neurotensin receptor NTR1; activation, % at 20 µM; hit rate 0.17% among 330,000; P30989; NTR1-U2OS beta-arrestin-GFP spot imaging, agonist mode;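 active means activation at or above 40% of the spot to cytoplasm intensity ratio, with at least 20 cells analyzed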;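 further: 0% = DMSO without peptide and 100% = 100 nM NTR1 peptide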
Target sequence (P30989 whole entry, looked up): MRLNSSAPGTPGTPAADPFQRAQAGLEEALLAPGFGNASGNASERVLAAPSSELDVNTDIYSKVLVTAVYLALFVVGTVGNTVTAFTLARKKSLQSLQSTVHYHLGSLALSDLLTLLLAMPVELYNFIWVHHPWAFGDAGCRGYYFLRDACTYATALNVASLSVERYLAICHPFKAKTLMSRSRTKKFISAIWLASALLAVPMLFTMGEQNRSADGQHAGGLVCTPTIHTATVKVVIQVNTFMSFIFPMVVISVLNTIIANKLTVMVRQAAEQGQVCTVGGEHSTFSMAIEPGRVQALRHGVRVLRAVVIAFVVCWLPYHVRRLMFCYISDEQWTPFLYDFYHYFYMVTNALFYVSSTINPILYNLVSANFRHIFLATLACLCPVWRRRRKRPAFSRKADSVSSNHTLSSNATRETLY
Vif inh – blocks HIV Vif function; HEK293T cells, Vif self-association by quenched fluorescence, imaging, 24 h; inhibition, % at 7.49 µM; hit rate 0.35% among 340,000; AID 602346; in the data active means inhibition above about 50%, passing the limit was not always enough
* marks the source's active call; other numbers are inactive results; i = inactive; . = no result shown.

SMILES	CaV13 FRET inh	V-ATPase pH	SR-BI uptake up	SR-BI HDL uptake	NTR1 agonist	Vif inh
CCCCn1c(O)c(N=Nc2ccccc2O)c2ccccc21	-13	2	-10	10	0	145*
NS(=O)(=O)c1ccc(NC(=O)c2ccc(CNS(=O)(=O)c3cc(C(F)(F)F)ccc3Cl)cc2)cc1	-4	-1	.	.	1	-3
O=C(c1ccc(NS(=O)(=O)c2cccc([N+](=O)[O-])c2)cc1)N1CCN(C(=O)c2ccco2)CC1	-3	-2	63*	-63	0	2
COC(=O)[C@]12C[C@H](CC(=O)N3CCN(C(=O)c4ccco4)CC3)C(=O)N(Cc3ccccc3)C1=C[C@H](C1CCCC1)O[C@@H]2C	-10	.	.	.	.	.
CC(NC(=O)c1cccc(S(=O)(=O)N2CCN(Cc3ccccc3)CC2)c1)c1ccc(Br)cc1 (stereo not given)	-9	0	-3	3	4	-20
O=C(NC(=S)NNC(=O)c1ccccc1O)c1ccco1	-4	8	-110	110*	.	0
Cc1ccccc1C(=O)N[C@@H](CC(C)C)C(=O)N1CCC[C@H]1C(=O)NCc1ccccc1	-2	.	.	.	.	.
COc1ccccc1CN1CCN(C(=O)c2cccc3ccccc23)CC1	-15	-1	.	.	-1	34
CCC(=O)Nc1ccc(C(=O)Cn2ncc(Cl)c(Cl)c2=O)cc1	-4	11*	.	.	10	1
CS(=O)(=O)N(CC(=O)NCCSC1CCCCC1)c1ccc2c(c1)OCO2	-1	24*	4	-4	1	-2
CC1=CC(c2ccccc2)NC(=S)N1 (stereo not given)	-6	0	-34	34	-1	0
O=C(NNc1cc(N2CCCC2)nc(N2CCCC2)n1)c1ccc([N+](=O)[O-])cc1	64*	-1	-8	8	2	5
Nc1nonc1-n1nnc(C(=O)N/N=C/c2ccccc2F)c1-c1cccs1	-16	1	-74	74*	2	-5
Cn1cnc(S(=O)(=O)NC2CCN(Cc3c(F)cccc3Cl)CC2)c1	.	-2	35	-35	0	8
c1ccc(CCCNc2ncccn2)cc1	-4	5	-14	14	0	-2
O=C(Nc1cccc(-c2csc(Nc3cccc(C(F)(F)F)c3)n2)c1)c1cc([N+](=O)[O-])cc(C(F)(F)F)c1	8	9	-107	107*	10	-3
Cc1ccc(C)c(N2CCN(C(=S)Nc3ccc4nc(N5CCN(C)CC5)cc(C)c4c3)CC2)c1	-3	2	-35	35	1	-2
COCCn1c(=NC(=O)c2ccc(S(=O)(=O)N3CCc4ccccc4C3)cc2)sc2cc(OC)ccc21	-3	-1	-72	72*	-1	2
COc1ccc([N+](=O)[O-])cc1NC(=O)Nc1cccc(Cl)c1	-3	-7	-83	83*	2	8
COc1ccc(C(=O)Nc2c(Cl)cc(Cl)cc2C(=O)N2CCOCC2)cc1	-1	2	-4	4	2	65*
COC(=O)C1=C(C)N(C)C(=NCc2cc(OC)c(OC)c(OC)c2)NC1c1ccc(C(F)(F)F)cc1 (stereo not given)	-9	.	.	.	.	.
CC(C)COC(=O)N1CCN(S(=O)(=O)c2ccc3c(c2)CCC3)CC1	-2	0	-27	27	1	6
CSc1nnc(Cc2cc(=O)[nH]c(=O)[nH]2)n1-c1cc(C)ccc1C	-4	-3	70*	-70	1	7
COc1ccc(C=C(c2ccc(OC)cc2)c2ccc(OC)cc2)cc1	-5	7	-72	72*	1	1
COC(=O)N/N=C/c1cc(N=Nc2ccccc2)ccc1O	0	-3	-15	15	0	-7
SMILES	CaV13 FRET inh	V-ATPase pH	SR-BI uptake up	SR-BI HDL uptake	NTR1 agonist	Vif inh
COc1ccccc1/C=N/OCc1ccc(C#N)cc1	-21	4	-19	19	0	-2
CC(C)(C)[C@H](NC(=O)c1ccc(N)c(Cl)c1)C(=O)N1CCC[C@H]1C(=O)N[C@H](C#N)CC(=O)O	-7	.	.	.	.	-9
Cc1ccc(C(=O)Nc2cccc(C(F)(F)F)c2)cc1NC(=O)c1csc(-c2ccncc2)n1	.	-3	-84	84*	0	-13
O=C(NCC1CCN(C(=O)C(=O)c2cc3ccccc3o2)CC1)c1ccc2c(c1)OCC2	-13	.	.	.	.	.
C/C(=C\C(=O)c1ccccc1)NNC(=O)c1ccc(Cl)cc1	-5	-1	-91	91*	0	-4
O=C(Cc1cccc(NC(=O)C2CCCN(C(=O)CCc3ccccc3)C2)c1)Nc1cccc(C(=O)N2CCCC2)c1 (stereo not given)	-10	-6	-78	78*	3	6
COCCN(C(=O)c1cc(-c2ccco2)nc2ccccc12)c1c(N)n(Cc2ccccc2)c(=O)[nH]c1=O	-7	2	12	-12	-2	2
COc1cccc(C2c3[nH]c4ccccc4c3C[C@H]3C(=O)N(CCCCCO)CC(=O)N23)c1 (stereo not given in full)	-21	4	-56	56	0	-1
COc1ccc(Br)cc1/C=C/C(=O)c1ccc(NC(C)=O)cc1	-2	-1	-77	76*	.	0
O=C1c2ccccc2[C@@H]2C[C@@H](O)[C@H](Nc3cccc4ccccc34)CCN12	-7	-5	-11	11	2	83*
COc1ccc(S(=O)(=O)N2CCOCC2)cc1NC(=O)C1CCN(S(=O)(=O)c2ccc(Cl)cc2)CC1	-6	1	-1	1	.	-2
Cc1cccc(S(=O)(=O)NCCNS(=O)(=O)c2cccc(C)c2)c1	-4	-2	.	.	-1	8
Cc1cc(NC(=O)c2ccccc2)n(-c2nc3ccccc3[nH]2)n1	-4	-1	-64	64	3	16
O=S(=O)(c1ccc(F)c(F)c1)N1CCN(CCc2ccccc2)CC1	-14	9.6*	-12	12	-1	-4
COCCNc1nc(SCC(=O)N2CCN(c3ccccc3OC)CC2)nc2ccccc12	-10	2	-72	72*	5	1
Cc1ccc(C(=O)OCC(=O)Nc2c(C)nn(-c3ccccc3)c2C)c(O)c1	51*	-1	.	.	.	-11
CC1CN(S(=O)(=O)c2ccc(CN3C(=O)c4cccnc4C3=O)cc2)c2ccccc2O1 (stereo not given)	-7	4	3	-3	0	-3
Cc1ccc(CSc2sc(C(=O)c3ccccc3)c(N)c2C#N)cc1	-3	2	-8	8	17	-14
CC1CCC(=C(C#N)c2nc(-c3cc4ccccc4oc3=O)cs2)CC1 (stereo not given)	.	-1	-76	76*	1	24
O=C(Nc1ccc(-c2csc(Nc3ccc(Cl)cc3)n2)cc1)c1cccc(C(F)(F)F)c1	-10	.	.	.	8	.

Bioassay records: PubChem, several laboratories
